We go through one compound from ChEMBL document CHEMBL4725346, “Syntheses and Evaluation of New Bisacridine Derivatives for Dual Binding of G-Quadruplex and i-Motif in Regulating Oncogene c-myc Expression” (J Med Chem, 2020).

The source made the active and inactive calls. The rule behind the calls is not given here.

Series [1] relates to SiHa. The experiment in a line: Antitumor activity against human SiHa cells xenografted in BALB/c nude mouse assessed as reduction in tumor weight at 15 mg/kg, ip administered once per 2 days for 18 days relative to control. The following applies: time 18 day. It counts as functional. Also on record: scale not given: the % may be the effect or the level left. In outline:
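SiHa tumor fragments from donor xenografts (grown to about 1,000 mm³) implanted in the underarm of female BALB/c nude mice; six per group. Dosed ip once every two days for 18 days, saline as negative control, cisplatin 0.2 mg/kg as positive control. Tumor volume = length × width²/2. Tumors weighed at sacrifice.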

In series [2] the test system is SiHa. Put plainly: Antiproliferative activity against human SiHa cells after 48 hrs by MTT assay. The class given is functional, cell-based. An outline of the steps: (§1)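 Cells seeded at 5.0×10^3 per well, pre-incubated 12 h at 37 °C, 5% CO2, then exposed to compounds for 48 h; DMSO-only control. MTT (2.5 mg/mL) added for 4 h, formazan dissolved in DMSO, absorbance at 570 nm. Each dose tested in triplicate; IC50 from percentage survival relative to negative control.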
For orientation: Formazan colour is commonly taken as a measure of viable cells.

The test system of series [3] is SiHa. The experiment in a line: Induction of cell cycle arrest in human SiHa cells assessed as accumulation of cells at S phase at 0.15 uM after 24 hrs by propidium iodide staining based flow cytometry (reference value: 17.74%). The class given is functional. A general note: A flow cytometer gives signals particle by particle.
Series [4] concerns SiHa. Put plainly: Induction of cell cycle arrest in human SiHa cells assessed as accumulation of cells at G0/G1 phase at 0.30 uM after 24 hrs by propidium iodide staining based flow cytometry (reference value: 42.28%). The class given is functional. Conditions: dose 0.3 µM.
Series [5] can be described thus: Binding affinity to 5'-biotin labeled c-myc promoter i-motif DNA Py33 (unknown origin) by surface plasmon resonance method. In outline: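 SPR: 5'-biotin DNA diluted to 1 μM and captured (1000 RU) on a sensor chip, with a blank cell as reference. Running buffers: Py33 in 20 mM MES pH 5.8, 100 mM KCl, 0.05% Tween-20; Pu27 and duplex in 50 mM Tris-HCl pH 7.4, 100 mM KCl. Six ligand concentrations serially diluted from DMSO stock. Association 260 s, dissociation 300 s at 25 °C; NaOH regeneration; blank sensorgrams subtracted.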
(In general: In SPR one partner is held on a chip, and binding of the other changes the refractive index at the surface.)

Series [6] relates to Quadruplex DNA. Put plainly: Binding affinity to c-myc promoter G-quadruplex/i-motif in human SiHa cells assessed as reduction in c-myc expression incubated for 24 hrs by Western blot analysis. The class given is cell-based. An outline of the steps:
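SiHa cells treated 24 h at 0, 0.625, 1.25 and 2.5 μM, then lysed in buffer with 1 mM PMSF. Protein measured by BCA, equal loads run on 8% gel and blotted to PVDF. Probed with anti-c-MYC and anti-β-actin (loading control), HRP anti-rabbit secondary, chemiluminescence read-out.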

Series [7] concerns Raji. The experiment in a line: Induction of cell cycle arrest in human Raji cells assessed as accumulation of cells at G2/M phase at 0.15 to 0.6 uM after 24 hrs by propidium iodide staining based flow cytometry. It counts as functional. The following applies: dose microM 0.15-0.6, time 24.0 hrs.
Series [8] is described as follows: Binding affinity to 5'-biotin labeled c-myc promoter i-motif DNA Py33 (unknown origin) by UV titration method.
A further series has as its system U2OS. The experiment in a line: Antiproliferative activity against human U2OS cells after 48 hrs by MTT assay. The class given is functional, cell-based. An outline of the steps:
as §1

A short description of series [9]: Stabilization of c-myc promoter i-motif DNA Py33 (unknown origin) assessed as increase in slower migration band incubated overnight by silver staining based PAGE analysis. In outline: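 Py33 (3 µM) co-annealed with increasing ligand in 1× BPES pH 6.8 at 95 °C for 5 min, cooled, held at 4 °C overnight. Run on native 20% acrylamide in 1× TBE at 140 V for 5 h at 5 °C, then silver-stained.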

Series [10] can be described thus: Toxicity in BALB/c nude mouse xenografted with human SiHa cells assessed as effect on spleen weight at 15 mg/kg, ip administered once per 2 days for 18 days. It counts as organism-based. Conditions: in vivo, 432 h, time 18 day. An outline of the steps:
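SiHa tumour fragments passaged from donor mice implanted in the underarm of female BALB/c nude mice (six per group). Compound given at 15 mg/kg ip once every two days for 18 days, with saline and cisplatin 0.2 mg/kg control groups. Body weight recorded every two days; at day 18 mice were sacrificed and organs weighed.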

The subject of series [11] is Raji. Put plainly: Antiproliferative activity against human Raji cells after 48 hrs by MTT assay. The class given is functional, cell-based.
Series [12] concerns Quadruplex DNA. Put plainly: Binding affinity to c-myc mutated promoter G-quadruplex/i-motif (unknown origin) expressed in human SiHa cells assessed as reduction in c-myc transcription by measuring decrease in ratio of renilla/firefly luciferase activity at 0.025 to 0.1 uM after 48 hrs by dual-luciferase reporter assay. It counts as cell-based. The following applies: dose microM 0.025-0.1, time 48.0 hrs. An outline of the steps:
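SiHa cells transfected with 200 ng psiCHECK2 plasmid carrying wild-type, mutant or deleted c-myc promoter. Compounds added 8 h after transfection, then incubated 48 h at 37 °C. Cells washed with ice-cold PBS; Renilla/firefly activity ratio read by dual-luciferase assay.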

Series [13] relates to SiHa. The experiment in a line: Inhibition of cell invasion in human SiHa cells at 0.5 uM by transwell assay relative to control. It counts as functional. In outline:
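Transwell assay: SiHa cells incubated 24 h with 0.5 µM compound. Cell […] through the transwell was compared with an untreated control.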

For series [14], the system named is Quadruplex DNA. Put plainly: Binding affinity to c-myc promoter G-quadruplex/i-motif in human SiHa cells assessed as reduction in c-myc mRNA level incubated for 24 hrs by qRT-PCR analysis. The class given is cell-based. Conditions: dose microM 0.625-2.5, time 24.0 hrs. In outline: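 SiHa cells at 0, 0.625, 1.25 and 2.5 μM for 24 h; DMSO control. Total RNA extracted with TRIzol. 1.5 μg RNA reverse-transcribed with oligo dT18 and M-MLV (42 °C 60 min). PCR of 30 cycles (95/58/72 °C), products run on 1.2% agarose. β-actin as internal control; three repeats.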

Series [15] has as its system Quadruplex DNA. Put plainly: Binding affinity to c-myc promoter G-quadruplex/i-motif in human Raji cells assessed as reduction in c-myc mRNA transcription incubated for 24 hrs. It counts as cell-based. The following applies: dose microM 0.16-2.5, time 24.0 hrs.
Series [16] can be described thus: Stabilization of c-myc promoter i-motif DNA Py33 (unknown origin) by 1H NMR spectra analysis. An outline of the steps:
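1D ¹H NMR titration with water suppression at 25 °C on a 600 MHz spectrometer. DNA at 0.5 mM in 10% D₂O/90% H₂O: Pu27 in 10 mM Tris-HCl pH 7.4, Py33 in 1× BPES pH 6.4. Annealed at 95 °C for 5 min before titration; ligand stock in d₆-DMSO.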

For series [17], the system named is SiHa. The experiment in a line: Induction of cell cycle arrest in human SiHa cells assessed as accumulation of cells at S phase at 0.30 uM after 24 hrs by propidium iodide staining based flow cytometry (reference value: 17.74%). The class given is functional. The following applies: dose 0.3 µM.
For series [18], the system named is Quadruplex DNA. The experiment in a line: Binding affinity to c-myc promoter G-quadruplex/i-motif in human CA46 cells assessed as reduction in c-myc mRNA transcription at 0.16 to 2.5 uM incubated for 24 hrs. The class given is cell-based. The following applies: dose microM 0.16-2.5, time 24.0 hrs.
The test system of series [19] is SiHa. Put plainly: Inhibition of c-myc transcription in human SiHa cells harboring c-myc deleted promoter G-quadruplex/i-motif (unknown origin) assessed as decrease in ratio of renilla/firefly luciferase activity at 0.025 to 0.1 uM after 48 hrs by dual-luciferase reporter assay. The following applies: dose microM 0.025-0.1, time 48.0 hrs. The class given is functional, cell-based. An outline of the steps:
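Psicheck2 plasmid carrying deleted c-myc promoter (lacking NHE III₁ G/C-rich sequence), 200 ng, lipofected into SiHa cells. Compound added 8 h post-transfection, cells kept 48 h at 37 °C, washed with ice-cold PBS, then Renilla/Firefly luciferase activity ratio measured with a dual-luciferase kit.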

By IC50 is commonly meant the concentration needed to halve the response being measured. Usually Kd stands for the free concentration of one partner at which half of the binding sites on the other are occupied at equilibrium, for simple one-to-one binding. As usually defined, the inhibition is how much of the control response was suppressed.

Turning to `Cc1ccc2nc3ccc(C)cc3c(NCCCNCCNCCCNc3c4cc(C)ccc4nc4ccc(C)cc34)c2c1`, the Activity with SiHa [1] is 41.6%; in the series with SiHa [3], 16.96%; in the series on SiHa [4], 30.44%; in the series with Quadruplex DNA [6], “Dose-dependent effect”; in series [9], “Dose-dependent effect”; in series [10], “Non-Toxic”. Further, the Activity entry in the series on Quadruplex DNA [14] was “Dose-dependent effect”; in the series on Quadruplex DNA [15] it was “Dose-dependent effect”; with SiHa [17], 15.22%. The IC50 in the series with SiHa [2] is 1220 nM; with U2OS, 310 nM. The same compound had a Kd in series [5] of 2400 nM. The result (with Raji [7]; in series [8]; in the series on Raji [11]; in series [16]) was Active. The outcome in the series with Quadruplex DNA [12], in the series on Quadruplex DNA [18] and in the series on SiHa [19] was inactive. At 0.5 µM the inhibition with SiHa [13] was 85%.
